The source of these data is ChEMBL document CHEMBL3407386, “Design, synthesis, and biological evaluation of tetrazole analogs of Cl-amidine as protein arginine deiminase inhibitors” (J Med Chem, 2015).

Data set [1] deals with Protein-arginine deiminase type-4 (Homo sapiens) (UniProt Q9UM07). Briefly: Inhibition of PAD4 (unknown origin) using N-alpha-benzoyl-L-arginine ethyl ester as substrate assessed as citrulline production after 15 mins by COLDER assay.
The test system of data set [2] is U2OS. Kind of data set: Antiproliferative activity against human U2OS cells expressing PAD4 assessed as cell viability at 20 uM after 72 hrs by XTT assay. It counts as functional. In a few lines: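 U2OS cells were treated the next day at 20 μM final for 72 h, with DMSO and Triton X-100 as controls. Viability was read by XTT absorbance at 475 nm.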
In general terms: Tetrazolium dyes change colour on reduction, which living cells bring about.

The target in data set [3] is T1, Protein-arginine deiminase type-1 (Homo sapiens) (UniProt Q9ULC6).
T1 sequence (whole entry): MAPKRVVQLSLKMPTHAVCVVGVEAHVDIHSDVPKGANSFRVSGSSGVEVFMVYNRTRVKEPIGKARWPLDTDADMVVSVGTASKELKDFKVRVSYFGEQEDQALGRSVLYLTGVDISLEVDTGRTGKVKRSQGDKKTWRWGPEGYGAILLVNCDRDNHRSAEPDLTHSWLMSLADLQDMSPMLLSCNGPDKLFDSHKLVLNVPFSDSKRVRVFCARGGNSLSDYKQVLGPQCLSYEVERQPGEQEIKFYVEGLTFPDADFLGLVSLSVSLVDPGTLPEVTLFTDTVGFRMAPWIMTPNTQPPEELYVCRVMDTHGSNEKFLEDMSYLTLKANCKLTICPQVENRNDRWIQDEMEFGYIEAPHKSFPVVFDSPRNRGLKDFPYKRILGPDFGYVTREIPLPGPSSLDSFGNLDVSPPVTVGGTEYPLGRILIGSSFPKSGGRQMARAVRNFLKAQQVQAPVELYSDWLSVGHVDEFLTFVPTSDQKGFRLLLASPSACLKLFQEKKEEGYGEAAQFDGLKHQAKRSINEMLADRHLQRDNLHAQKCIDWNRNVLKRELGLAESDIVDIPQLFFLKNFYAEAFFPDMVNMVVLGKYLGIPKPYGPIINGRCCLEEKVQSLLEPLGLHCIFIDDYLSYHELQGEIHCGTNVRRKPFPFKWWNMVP
Briefly: Ratio of Kinact to Ki for PAD1 (unknown origin) using N-alpha-benzoyl-L-arginine ethyl ester as substrate assessed as citrulline production after 15 mins by COLDER assay.

Data set [4] concerns the target Protein-arginine deiminase type-4 (Homo sapiens) (UniProt Q9UM07). Kind of data set: Ratio of Kinact to Ki for PAD4 (unknown origin) using N-alpha-benzoyl-L-arginine ethyl ester as substrate assessed as citrulline production after 15 mins by COLDER assay.
The species entered for data set [5] is Homo sapiens. Briefly: Selectivity ratio for PAD1 (unknown origin) over PAD2 (unknown origin).
Data set [6] is filed under the species Homo sapiens. Kind of data set: Selectivity ratio for PAD1 (unknown origin) over PAD3 (unknown origin).
Data set [7] addresses T1, Protein-arginine deiminase type-1 (Homo sapiens). Kind of data set: Inhibition of PAD1 (unknown origin) using N-alpha-benzoyl-L-arginine ethyl ester as substrate assessed as citrulline production after 15 mins by COLDER assay.
Data set [8] has as its system Liver. Briefly: Metabolic stability in mouse liver microsomes. It counts as ADME. A general note: Liver microsomes are a subcellular fraction often used to study metabolism.
The subject of data set [9] is U2OS. Briefly: Antiproliferative activity against human U2OS cells expressing PAD4 assessed as cell viability after 72 hrs by XTT assay. Type of data set: functional, cell-based. Summed up: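 U2OS human osteosarcoma cells were plated and treated the next day with an eight-point concentration series for 72 h. Viability was read by XTT at 475 nm. EC50 was fitted to a dose–response equation with range (uninhibited minus background) and slope factor.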

Data set [10] is described as follows: Cytotoxicity against human neutrophils assessed as cell viability after 4 hrs by XTT assay. Particulars: Neutrophil. Type of data set: cell-based. In a few lines: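 Freshly isolated human neutrophils in RPMI 1640 with 10% FBS were seeded at 40 000 cells/well on poly-L-lysine and allowed to adhere for 1 h. They were exposed to compound at 1–500 μM for 4 h, and viability was read by XTT.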

In data set [11] the target is Protein-arginine deiminase type-2 (Homo sapiens) (UniProt Q9Y2J8). Kind of data set: Inhibition of PAD2 (unknown origin) using N-alpha-benzoyl-L-arginine ethyl ester as substrate assessed as citrulline production after 15 mins by COLDER assay.
Data set [12] concerns the target Protein-arginine deiminase type-4 (Mus musculus) (UniProt Q9Z183). Briefly: Inhibition of PAD4 in C57BL/6 mouse bone marrow neutrophils assessed as inhibition of PMA-stimulated neutrophil extracellular trap formation at […] preincubated for 30 mins followed by PMA stimulation measured after 3 to 4 hrs by […]. Summed up: (§1)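 C57BL/6 bone-marrow neutrophils were isolated on a Percoll gradient (69–78% interface, >95% Ly-6G+) and seeded at 1.5 × 10^5 on poly-L-lysine coverslips. They were pretreated for 30 min in Locke's solution, then given 100 nM PMA for 3–4 h, PFA-fixed, and stained with Hoechst and anti-myeloperoxidase. NETs (decondensed MPO+ nuclei) were counted blind over ≥5 fields as % of total cells.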

Data set [13] shares this target. Kind of data set: Inhibition of PAD4 in C57BL/6 mouse bone marrow neutrophils assessed as inhibition of PMA-stimulated neutrophil extracellular trap formation at 2 to 200 uM preincubated for 30 mins followed by PMA stimulation measured after 3 to 4 hrs by […]. Summed up:
as §1

Calls of active or inactive are those of the source. The rule behind the calls is not given here. A value given as a limit tells only on which side of the number the result lay.

Sequence of Protein-arginine deiminase type-4 (Homo sapiens) (Q9UM07 whole entry): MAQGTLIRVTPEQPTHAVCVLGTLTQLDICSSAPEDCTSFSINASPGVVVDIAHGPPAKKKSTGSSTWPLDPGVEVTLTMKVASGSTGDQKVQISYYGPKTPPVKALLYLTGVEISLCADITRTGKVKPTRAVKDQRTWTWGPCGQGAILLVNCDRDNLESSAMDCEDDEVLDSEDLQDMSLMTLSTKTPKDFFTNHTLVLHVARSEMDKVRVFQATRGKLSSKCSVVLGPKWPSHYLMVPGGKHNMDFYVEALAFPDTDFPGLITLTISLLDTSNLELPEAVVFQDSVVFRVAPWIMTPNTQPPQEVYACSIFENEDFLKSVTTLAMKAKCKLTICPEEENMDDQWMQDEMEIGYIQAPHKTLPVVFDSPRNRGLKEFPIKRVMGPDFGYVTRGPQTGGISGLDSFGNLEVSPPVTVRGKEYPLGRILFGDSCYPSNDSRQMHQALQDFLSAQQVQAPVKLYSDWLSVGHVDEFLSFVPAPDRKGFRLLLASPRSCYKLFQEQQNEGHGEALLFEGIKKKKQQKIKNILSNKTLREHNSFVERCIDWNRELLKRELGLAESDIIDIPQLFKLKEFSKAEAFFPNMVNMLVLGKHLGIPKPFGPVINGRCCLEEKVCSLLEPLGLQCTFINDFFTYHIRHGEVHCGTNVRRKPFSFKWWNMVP
Sequence of Protein-arginine deiminase type-4 (Mus musculus) (Q9Z183 whole entry): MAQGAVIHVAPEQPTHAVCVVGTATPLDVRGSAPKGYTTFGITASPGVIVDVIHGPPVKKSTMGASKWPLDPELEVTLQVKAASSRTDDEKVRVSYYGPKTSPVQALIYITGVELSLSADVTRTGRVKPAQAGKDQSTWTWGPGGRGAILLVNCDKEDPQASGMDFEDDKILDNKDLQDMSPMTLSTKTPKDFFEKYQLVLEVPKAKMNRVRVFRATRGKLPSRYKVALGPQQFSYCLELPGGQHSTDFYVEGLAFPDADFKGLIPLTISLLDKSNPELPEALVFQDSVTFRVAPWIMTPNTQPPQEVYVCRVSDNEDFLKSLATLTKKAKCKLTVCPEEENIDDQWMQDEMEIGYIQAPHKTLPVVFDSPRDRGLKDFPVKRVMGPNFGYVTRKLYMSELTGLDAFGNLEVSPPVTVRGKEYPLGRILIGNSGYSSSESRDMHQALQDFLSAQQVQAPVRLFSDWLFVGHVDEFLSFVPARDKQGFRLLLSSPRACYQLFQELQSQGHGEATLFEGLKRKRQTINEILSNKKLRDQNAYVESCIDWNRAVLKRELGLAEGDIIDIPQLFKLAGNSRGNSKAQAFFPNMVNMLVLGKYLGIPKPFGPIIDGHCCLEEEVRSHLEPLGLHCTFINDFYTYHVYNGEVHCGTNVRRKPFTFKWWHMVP
Sequence of Protein-arginine deiminase type-2 (Homo sapiens) (Q9Y2J8 whole entry): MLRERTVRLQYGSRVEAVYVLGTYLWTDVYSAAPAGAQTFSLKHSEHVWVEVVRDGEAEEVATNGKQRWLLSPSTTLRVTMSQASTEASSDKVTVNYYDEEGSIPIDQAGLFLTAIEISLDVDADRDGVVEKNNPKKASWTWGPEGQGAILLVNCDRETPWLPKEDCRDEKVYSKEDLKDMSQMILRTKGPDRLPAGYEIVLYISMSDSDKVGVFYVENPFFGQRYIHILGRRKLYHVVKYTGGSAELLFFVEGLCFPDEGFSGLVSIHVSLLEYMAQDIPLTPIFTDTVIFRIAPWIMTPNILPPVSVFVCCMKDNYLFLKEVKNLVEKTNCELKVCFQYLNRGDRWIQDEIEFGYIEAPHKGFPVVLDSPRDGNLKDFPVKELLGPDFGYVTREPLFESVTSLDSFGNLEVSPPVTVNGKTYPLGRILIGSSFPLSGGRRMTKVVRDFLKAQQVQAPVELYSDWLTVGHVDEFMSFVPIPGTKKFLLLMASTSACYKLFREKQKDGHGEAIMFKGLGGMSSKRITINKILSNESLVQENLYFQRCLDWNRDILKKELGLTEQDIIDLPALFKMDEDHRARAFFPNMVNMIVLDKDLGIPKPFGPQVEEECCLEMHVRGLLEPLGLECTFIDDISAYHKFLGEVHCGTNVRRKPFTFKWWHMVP

Consider `CC(C)(C)n1nnc([C@H](CCCNC(=N)CF)NC(=O)c2ccccc2)n1`, for which the inhibition result in [1] is “inactive”. Also, in [2], the outcome was inactive.
For `N=C(CCl)NCCC[C@H](NC(=O)c1ccccc1C(=O)O)c1nn[nH]n1`, the Ratio turned out to be 82000 M⁻¹ min⁻¹ in data set [3] and 159000 M⁻¹ min⁻¹ in data set [4]. Moreover, the Selectivity ratio in data set [5] and in data set [6] was 15 throughout. Also, the outcome in data set [2] was inactive.
Take `N=C(CCl)NCCC[C@H](NC(=O)c1ccc(-c2ccccc2)cc1)c1nn[nH]n1`: the outcome in data set [2] was inactive.
Regarding `N=C(CF)NCCC[C@H](NC(=O)c1ccccc1)C(N)=O`, the inhibition entry in data set [1] was “inactive”.
With `N=C(CF)NCCC[C@H](NC(=O)c1ccccc1C(=O)O)c1nn[nH]n1`, the Selectivity ratio in [5] and in [6] was 20 each time. Also, in [7], the inhibition result is “Active”. In addition, the inhibition result in data set [1] was “inactive”. Besides, the Stability entry in [8] is reported as “Stable”. Further, the result in data set [2] was inactive.
`CC(C)(C)n1nnc([C@H](CCCNC(=N)CF)NC(=O)c2ccc(-c3ccccc3)cc2)n1`: the inhibition result in [1] is “inactive”. In [9], the 50% effective concentration (EC50) (in general, the concentration giving half of the maximal effect) is 45 µM. Further, the Stability result in data set [8] is “Stable”. Also, the viability at 20 µM in data set [2] (read-out: Activity) is greater than 50%.
Regarding `CC(C)(C)n1nnc([C@H](CCCNC(=N)CCl)NC(=O)c2ccc(-c3ccccc3)cc2)n1`, the inhibition result in data set [1] is “inactive”. Further, the figures for the EC50 in data set [9] and in [10] were 10 µM and 31 µM, respectively.
With `N=C(CF)NCCC[C@H](NC(=O)c1ccc(-c2ccccc2)cc1)c1nn[nH]n1`, the inhibition entry in data set [1] was “inactive”. Also, the result in data set [2] was inactive.
With `CC(C)(C)n1nnc([C@H](CCCNC(=N)CF)NC(=O)c2ccccc2C(=O)O)n1`, the inhibition result in data set [1] is “inactive”. Besides, the inhibition entry in data set [11] is “Active”. Moreover, in data set [8], the Stability entry was “Stable”. Further, the outcome in data set [2] was inactive.
As to `CC(C)(C)n1nnc([C@H](CCCNC(=N)CCl)NC(=O)c2ccccc2C(=O)O)n1`, the Stability result in [8] is listed as “Stable”. Moreover, in [12], the inhibition result is “Active”. The EC50 in data set [10] worked out at 985 µM. Moreover, in [2], the result was inactive.
On to `N=C(CCl)NCCC[C@H](NC(=O)c1ccccc1)c1nn[nH]n1`, for which, in data set [2], the result was inactive.
As to `N=C(CCl)NCCC[C@H](NC(=O)c1ccccc1)C(N)=O`, the inhibition result in data set [13] was “Active”.
Regarding `CC(C)(C)n1nnc([C@H](CCCNC(=N)CCl)NC(=O)c2ccccc2)n1`, the result in data set [2] was inactive.
In the case of `N=C(CF)NCCC[C@H](NC(=O)c1ccccc1)c1nn[nH]n1`, in data set [1], the inhibition entry is “inactive”. In [2], the result was inactive.
